Values after ≈ are worked out from the molar mass of the structure shown. Active and inactive are the calls of the source. The rule behind the calls is not given here.
Legend:
[1] = system: Mycobacterium intracellulare; assay: Antimycobacterial activity against Mycobacterium intracellulare ATCC 23068 after 70 to 74 hrs by Alamar blue based CLSI method; assay type: functional
[2] = system: Mycobacterium tuberculosis; assay: Antimycobacterial activity against Mycobacterium tuberculosis ATCC 25177 after 5 days by Alamar blue based CLSI method; assay type: functional; details: H37Ra, 120 h
Staphylococcus aureus [3] = assay: Growth inhibition of Staphylococcus aureus EAMC30 at 62.5 ug/ml by Alamar blue based CLSI method relative to control; assay type: functional; details: read-out: GI
Staphylococcus aureus [4] = assay: Antimicrobial activity against methicillin-resistant Staphylococcus aureus ATCC 1708 at 200 ug/ml by Alamar blue based CLSI method; assay type: functional, organism-based
Summary of the method: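 S. aureus ATCC 1708 tested by a modified CLSI method. Samples were dissolved in DMSO and serially diluted in 20% DMSO/saline, and final test concentrations were 1/100th of the DMSO stock. MIC was taken as the lowest concentration with no detectable growth.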

Pseudomonas aeruginosa = assay: Antimicrobial activity against Pseudomonas aeruginosa ATCC 2108 at 200 ug/ml by Alamar blue based CLSI method; assay type: functional, organism-based
Escherichia coli = assay: Antimicrobial activity against Escherichia coli ATCC 2452 at 200 ug/ml by Alamar blue based CLSI method; assay type: functional, organism-based

Row | Structure (SMILES) | MIC [1] | MIC [2] | inhibition of growth at 62.5 µg/mL (Staphylococcus aureus [3]) | Activity (Staphylococcus aureus [4]) | Activity (Pseudomonas aeruginosa) | Activity (Escherichia coli)
1 | O=C(N[C@H](CO)[C@H](O)c1ccc([N+](=O)[O-])cc1)C(Cl)Cl [CHLORAMPHENICOL] | 25 µg/mL (≈ 77.4 µM) | > 100 µg/mL |  |  |  | 
2 | CC(=O)O[C@H](c1ccc([N+](=O)[O-])cc1)[C@@H](CO)NC(=O)C(Cl)Cl | 25 µg/mL (≈ 68.5 µM) |  |  |  |  | 
3 | CCC(=O)OC[C@@H](NC(=O)C(Cl)Cl)[C@H](OC(=O)CC)c1ccc([N+](=O)[O-])cc1 |  |  | 40% | inactive | inactive | inactive
4 | CC(=O)OC[C@@H](NC(=O)C(Cl)Cl)[C@H](O)c1ccc([N+](=O)[O-])cc1 | 25 µg/mL (≈ 68.5 µM) |  | 15% | inactive | inactive | inactive
5 | CCCC(=O)OC[C@@H](NC(=O)C(Cl)Cl)[C@H](OC(=O)CC)c1ccc([N+](=O)[O-])cc1 |  |  |  | inactive | inactive | inactive
6 | CCCC(=O)O[C@H](c1ccc([N+](=O)[O-])cc1)[C@@H](COC(=O)CC)NC(=O)C(Cl)Cl |  |  |  | inactive | inactive | inactive
7 | O=C(O[C@H](c1ccc([N+](=O)[O-])cc1)[C@@H](CO)NC(=O)C(Cl)Cl)c1ccc([N+](=O)[O-])cc1 | 12.5 µg/mL (≈ 26.5 µM) | 50 µg/mL (≈ 106 µM) | 59% |  |  | 
8 | CCCC(=O)OC[C@@H](NC(=O)C(Cl)Cl)[C@H](OC(=O)CCC)c1ccc([N+](=O)[O-])cc1 |  |  | 11% | inactive | inactive | inactive
9 | O=C(/C=C/c1ccccc1)O[C@H](c1ccc([N+](=O)[O-])cc1)[C@@H](CO)NC(=O)C(Cl)Cl |  |  | 35% |  |  | 
10 | CCCC(=O)OC[C@@H](NC(=O)C(Cl)Cl)[C@H](O)c1ccc([N+](=O)[O-])cc1 |  |  | 36% | inactive | inactive | inactive
11 | CCC(=O)OC[C@@H](NC(=O)C(Cl)Cl)[C@H](OC(C)=O)c1ccc([N+](=O)[O-])cc1 |  |  |  | inactive | inactive | inactive
12 | CCC(=O)OC[C@@H](NC(=O)C(Cl)Cl)[C@H](O)c1ccc([N+](=O)[O-])cc1 |  |  | 72% | inactive | inactive | inactive
13 | CC(=O)OC[C@@H](NC(=O)C(Cl)Cl)[C@H](OC(C)=O)c1ccc([N+](=O)[O-])cc1 |  |  |  | inactive | inactive | inactive
